Compound activity (PubChem)
Diaphorase act: compounds boosting diaphorase resazurin reduction – biochemical, uHTS, resorufin fluorescence, counter-screen for diaphorase-coupled primary assays, primary screen | Diaphorase/resazurin coupled assay, 16 min; hits give high values; 1 = vehicle wells, 0 = NADH-free wells | activation factor at 20 µM | 190,000 compounds, 0.005% hits;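 active = diaphorase activity raised at least twofold by the compound at 20 µM; inactive = activation factor below 2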
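Test system: Clostridium kluyveri diaphorase, purified enzyme; input: enzyme 0.07 U/mL final; buffer or medium: 50 mM HEPES pH 7.4 with 4.542 mM MgCl2, 0.005% Tween 20; also added: 0.114 mM NADH and 0.1 mM resazurin, final amounts; schedule: 16 min enzyme reaction, ambient temperature; technique: fluorescence of resorufin, 544 nm excitation, 590 nm emission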
ROMK primary: ROMK potassium channel modulators, primary screen, cell-based, thallium flux, MLSMR library. ATP-sensitive inward rectifier potassium channel 1 (Homo sapiens), P48048. Tet-inducible ROMK, thallium flux fluorescence; actives lie on both sides. B-score at 10 µM. 130,000 compounds, 2% hits;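 active = signal ratio slope over the read window, or its plate-corrected B-score, at least 3 SD from the plate mean, either direction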;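 note: B-score of the F/F0 ratio slope over 7 to 12 s after thallium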
Target sequence (P48048 whole entry, looked up): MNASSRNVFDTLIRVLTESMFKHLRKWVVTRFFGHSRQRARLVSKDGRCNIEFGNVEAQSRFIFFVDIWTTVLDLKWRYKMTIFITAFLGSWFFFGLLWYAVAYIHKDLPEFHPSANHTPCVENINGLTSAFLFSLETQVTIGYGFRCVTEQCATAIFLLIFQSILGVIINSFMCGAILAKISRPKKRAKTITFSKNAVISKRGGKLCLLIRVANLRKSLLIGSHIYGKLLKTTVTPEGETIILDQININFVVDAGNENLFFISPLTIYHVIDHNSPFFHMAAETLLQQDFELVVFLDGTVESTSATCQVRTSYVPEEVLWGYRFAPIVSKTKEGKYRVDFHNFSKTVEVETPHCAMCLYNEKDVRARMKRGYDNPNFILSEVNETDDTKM
L major viab: Leishmania major promastigote growth inhibition, primary screen. Leishmania major promastigotes, resazurin fluorescence viability. inhibition, % at 10 µM. 200,000 compounds, 9% hits; in the data active = inhibition above about 50%;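 note: promastigotes grown with compound for 44 hours at 28 °C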
Diaphorase inh: diaphorase inhibitors and chemical oxidizers, primary screen, counter-screen for diaphorase-coupled primary assays, biochemical, uHTS, resorufin fluorescence. 190,000 compounds, 0.69% hits. AID 1217, 2008. inhibition, % at 20 µM. diaphorase resazurin-to-resorufin fluorescence, NADH, 16 min; bacterial (C. kluyveri) enzyme, not human;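 active = primary screen inhibition at 20 µM above a set limit, cut at about 50% in these data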;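 note: plate controls were DMSO with full reaction for no effect and wells lacking NADH for full effect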
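Test system: Clostridium kluyveri diaphorase enzyme / Quantity: diaphorase at 0.14 U/mL in enzyme working solution / Incubation: 16-min room-temperature incubation before reading / Benchmarks: NADH-free wells as positive control, DMSO-only neutral wells / Signal: resorufin fluorescence 544/590 nm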
KCC2 mod: KCC2 cotransporter modulators, thallium flux, primary screen, cell-based, HEK293 KCC2, FluoZin-2 fluorescence, MLSMR | KCC2 cells, thallium flux FluoZin-2 fluorescence | AID 1456, 2008 | Solute carrier family 12 member 5 (Homo sapiens), Q9H2X9 | B-score of Tl+ flux slope (higher = more flux/activation; lower = inhibition) at 10 µM | 190,000 compounds, 2.2% hits;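 active = thallium flux slope and its plate-corrected score both differing from the plate sample mean at a set confidence after two filtering rounds, in either direction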;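 note: slope of fluorescence scaled to starting intensity during 10 to 20 s after thallium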
WT yeast gro inh: growth inhibition of WT strain, primary screen, mitochondrial fusion inhibitor project, WT and mutant strains, chemical genetic | mitochondrial fusion phenotypic screen | inhibition, % at 10 µM | 190,000 compounds, 2.1% hits | AID 1362, 2008; in the data active = inhibition above about 58%; tested in S. cerevisiae
Numbers without * were called inactive. An excerpt weighted towards active compounds, which were near 12% of everything screened.

Results for O=C(Nc1ccccc1N1CCN(c2ccccc2)CC1)c1ccccc1 ?
Diaphorase act: 0.8; ROMK primary: -0.48; L major viab: 8; Diaphorase inh: 22; KCC2 mod: -0.78; WT yeast gro inh: 29

What do the screens show for `O=C(COc1ccccc1)NCC(=O)Nc1cccc2ccccc12`?
Diaphorase act: 0.9; ROMK primary: 0.086; L major viab: -5; Diaphorase inh: 8; KCC2 mod: -0.72; WT yeast gro inh: -6

How did COc1ccc(/C=C/C(=O)c2ccc(OC)cc2OC)c(OC)c1 do in these assays?
Diaphorase act: 0.8; L major viab: 10; Diaphorase inh: 19; KCC2 mod: -0.39; WT yeast gro inh: 20

What do the screens show for `Fc1ccccc1Cn1nnc2c(-n3ccnc3)ncnc21`?
Diaphorase act: 1; L major viab: -5; Diaphorase inh: -5; KCC2 mod: -0.14; WT yeast gro inh: -3

How did C=CCn1c(-c2ccccc2)c[nH]c1=S do in these assays?
Diaphorase act: 1; L major viab: -7; Diaphorase inh: 4; KCC2 mod: 0.18; WT yeast gro inh: 5

What do the screens show for `COc1ccc(C2NC(=S)N(c3ccccc3)C(C)=C2C(=O)Nc2ccccc2)cc1` (configuration not stated)?
Diaphorase act: 1.1; ROMK primary: 0.3; L major viab: 100*; Diaphorase inh: -8; WT yeast gro inh: 9

How did CCNC(=O)NC(=O)C(C)Sc1ccc2c(c1)OCCO2 (configuration not stated) do in these assays?
Diaphorase act: 0.9; ROMK primary: 1.2; L major viab: -6; Diaphorase inh: 14; KCC2 mod: -0.007; WT yeast gro inh: -5

How did Cc1cccc(OCCCC(=O)Nc2ccc(N(C)C)cc2)c1 do in these assays?
Diaphorase act: 0.9; ROMK primary: -0.02; L major viab: 97*; Diaphorase inh: 6; KCC2 mod: 0.007; WT yeast gro inh: 0

How did CC(C)CCNCC(O)CON=C1c2ccccc2-c2ccccc21 (configuration not stated) do in these assays?
Diaphorase act: 1; ROMK primary: -1.1; L major viab: 88*; Diaphorase inh: -3; KCC2 mod: 1.6; WT yeast gro inh: 41

How did Cc1ccc(NC(=O)C2C(c3ccccc3)C2(Cl)Cl)c(C)c1 (configuration not stated) do in these assays?
Diaphorase act: 0.8; ROMK primary: -0.61; L major viab: 41; Diaphorase inh: 24; KCC2 mod: 0.45; WT yeast gro inh: 86*

How did CSCCC(NS(=O)(=O)c1ccc2c(c1)oc(=O)n2C)C(=O)NCc1ccc(C)cc1 (configuration not stated) do in these assays?
ROMK primary: 1.7; KCC2 mod: 0.51

What do the screens show for `CCOC(=O)C1(Cc2ccccc2)CCCN(CCO)C1` (configuration not stated)?
Diaphorase act: 0.9; ROMK primary: 0.16; L major viab: -8; Diaphorase inh: 7; KCC2 mod: -0.49; WT yeast gro inh: -17

Results for Cc1ccccc1S(=O)(=O)c1c(C)cc(C)n(CC(C)C)c1=O ?
Diaphorase act: 1; ROMK primary: -0.31; L major viab: 91*; Diaphorase inh: 2; KCC2 mod: 0.44; WT yeast gro inh: 68*

What do the screens show for `O=C(COC(=O)/C=C/c1ccccc1)NCc1ccccc1Cl`?
Diaphorase act: 0.9; ROMK primary: -0.8; L major viab: -7; Diaphorase inh: 9; KCC2 mod: -1.6; WT yeast gro inh: 13

Results for N#Cc1cc2sc3nc4ccccc4n3c2cc1C#N ?
Diaphorase act: 0.9; L major viab: -5; Diaphorase inh: 11; WT yeast gro inh: 4

Results for O=C(CSc1nnc2ccccn12)c1ccc(Cl)cc1 ?
Diaphorase act: 0.9; ROMK primary: 0.27; L major viab: -1; Diaphorase inh: 9; KCC2 mod: 0.59; WT yeast gro inh: 2
